Here are results for 21 compounds from ChEMBL document CHEMBL1932989, “Dibasic biphenyl H3 receptor antagonists: Steric tolerance for a lipophilic side chain” (Eur J Med Chem, 2012).

Molecules are shown by their SMILES. Activity calls are given as the source filed them. The calls are words filed in the database; no cut-off is given here. Where only a bound is given, the exact number is not on record here.

Experiment [1] concerns the target Histamine H4 receptor (Homo sapiens, UniProt Q9H3N8). In words: Displacement of [3H]histamine from human histamine H4 receptor expressed in GPCR97 transfected human SK-N-MC cells. The experiment is classed as cell-based. In short, it runs like this:
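Membranes of SK-N-MC cells stably expressing human H4, 60 min at room temperature with 10 nM [3H]-histamine, competitor 0.01 nM–10 μM. Filtration with two ice-cold Tris–HCl/EDTA washes. 10 μM histamine defined nonspecific binding. pKi derived from pIC50 by Cheng–Prusoff.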
For orientation: Loss of bound radioactivity is the signal in a displacement assay; it reports binding, not function.

Experiment [2] concerns the target Histamine H3 receptor (Rattus norvegicus, UniProt Q9QYN8). Put plainly: Displacement of [3H]RAMHA from rat histamine H3 receptor in rat cerebral cortex membranes. The experiment is classed as cell membranes, Membrane. The procedure, abridged: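 Rat brain membranes (Kilpatrick method) incubated 45 min with 0.5 nM [3H]-(R)-α-methylhistamine and compound (0.03 nM–10 μM) in 50 mM Tris–HCl pH 7.4, 50 mM NaCl, 0.5 mM EDTA. Vacuum filtration, two ice-cold buffer rinses. Nonspecific binding with 10 μM thioperamide. pIC50 converted to pKi via Cheng–Prusoff; means ± SEM.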

Experiment [3] addresses Histamine H2 receptor (Cavia porcellus) (UniProt P47747). In words: Antagonist activity at histamine H2 receptor in guinea pig spontaneously beating isolated atria assessed as changes in rate of spontaneous beating at 1 uM by cardiotachograph analysis.
For experiment [4], the target named is T1, Histamine H3 receptor (Homo sapiens, UniProt Q9Y5N1). In words: Displacement of [3H]RAMHA from human histamine H3 receptor expressed in GPCR97 transfected human SK-N-MC cells. The experiment is classed as cell-based. In short, it runs like this: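 SK-N-MC cell membranes stably expressing human H3; 60 min at room temperature with 0.5 nM [3H]-(R)-α-methylhistamine, competitor 0.01 nM–10 μM. Filtration, two washes with ice-cold 50 mM Tris–HCl/5 mM EDTA. Nonspecific binding with 10 μM histamine. pIC50 from displacement curves converted to pKi by Cheng–Prusoff; means ± SEM.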

The target in experiment [5] is T1, Histamine H3 receptor. In words: Antagonist activity at human histamine H3 receptor expressed in human SK-N-MC cells assessed as inhibition of (R)-alpha-methylhistamine-induced effect after 6 hrs by beta-galactosidase reporter gene assay. Format: functional, cell-based. In short, it runs like this:
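SK-N-MC cells expressing human H3 receptor and a β-galactosidase reporter; compounds (1 nM–10 µM) added 10 min before (R)-α-methylhistamine (0.1–100 nM), forskolin 5 µM added 5 min after compound. Incubated 6 h at 37 °C, cells lysed, chlorophenol red β-D-galactopyranoside colour read at 570 nm. Response as % agonist maximum; pKB by Furchgott equation, or pD2' by Van Rossum for non-surmountable antagonism; mean ± SEM.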
A general note: A reporter such as luciferase makes a cellular process visible.

Experiment [6] addresses Histamine H1 receptor (Cavia porcellus) (UniProt P31389). In words: Antagonist activity at histamine H1 receptor in guinea pig longitudinally mounted ileum assessed as […] up to 10 uM […]. Format: functional, tissue-based.
Experiment [7] has as its target Neuronal acetylcholine receptor subunit alpha-7 (Homo sapiens) (UniProt P36544). Put plainly: Displacement of [125I]alpha-bungarotoxin from human alpha7 nicotinic receptor at 1 uM by scintillation counting. In short, it runs like this:
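Membrane homogenates bearing human α7 nicotinic receptor (20 µg protein) incubated 120 min at 37 °C with 0.05 nM [125I]α-bungarotoxin in 50 mM K2HPO4/KH2PO4 pH 7.4, 10 mM MgCl2, 0.1% BSA. Nonspecific binding with 1 µM α-bungarotoxin. Filtration on PEI-soaked glass fibre, scintillation counting; % inhibition of specific binding, duplicate.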

Experiment [8] has as its target Histamine H2 receptor (Cavia porcellus) (UniProt P47747). To be noted: Ileum.

Sequence of Histamine H1 receptor (Cavia porcellus) (P31389 whole entry): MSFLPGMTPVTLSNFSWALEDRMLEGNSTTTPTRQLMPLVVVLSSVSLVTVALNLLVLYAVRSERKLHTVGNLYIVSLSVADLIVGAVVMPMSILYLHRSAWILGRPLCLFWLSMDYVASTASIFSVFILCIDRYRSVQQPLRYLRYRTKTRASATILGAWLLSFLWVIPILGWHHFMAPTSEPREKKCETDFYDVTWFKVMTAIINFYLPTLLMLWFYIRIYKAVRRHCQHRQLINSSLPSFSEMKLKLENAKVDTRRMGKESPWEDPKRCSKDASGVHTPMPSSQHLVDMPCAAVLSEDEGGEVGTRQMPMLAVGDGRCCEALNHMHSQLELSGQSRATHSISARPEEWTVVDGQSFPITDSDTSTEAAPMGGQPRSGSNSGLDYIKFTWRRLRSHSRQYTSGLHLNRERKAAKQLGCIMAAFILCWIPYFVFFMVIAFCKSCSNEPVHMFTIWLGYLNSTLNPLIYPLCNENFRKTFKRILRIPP
Sequence of Histamine H4 receptor (Q9H3N8 whole entry): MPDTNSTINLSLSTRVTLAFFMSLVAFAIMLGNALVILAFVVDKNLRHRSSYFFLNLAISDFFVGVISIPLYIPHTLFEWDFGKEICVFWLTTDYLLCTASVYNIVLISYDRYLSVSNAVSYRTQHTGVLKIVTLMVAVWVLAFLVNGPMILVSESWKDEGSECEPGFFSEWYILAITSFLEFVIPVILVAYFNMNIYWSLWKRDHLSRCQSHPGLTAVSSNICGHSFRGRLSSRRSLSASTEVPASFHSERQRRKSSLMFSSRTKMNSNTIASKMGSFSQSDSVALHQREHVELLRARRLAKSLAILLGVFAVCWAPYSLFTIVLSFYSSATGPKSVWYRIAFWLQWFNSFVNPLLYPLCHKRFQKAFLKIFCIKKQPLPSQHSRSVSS
Sequence of Histamine H2 receptor (Cavia porcellus) (P47747 whole entry): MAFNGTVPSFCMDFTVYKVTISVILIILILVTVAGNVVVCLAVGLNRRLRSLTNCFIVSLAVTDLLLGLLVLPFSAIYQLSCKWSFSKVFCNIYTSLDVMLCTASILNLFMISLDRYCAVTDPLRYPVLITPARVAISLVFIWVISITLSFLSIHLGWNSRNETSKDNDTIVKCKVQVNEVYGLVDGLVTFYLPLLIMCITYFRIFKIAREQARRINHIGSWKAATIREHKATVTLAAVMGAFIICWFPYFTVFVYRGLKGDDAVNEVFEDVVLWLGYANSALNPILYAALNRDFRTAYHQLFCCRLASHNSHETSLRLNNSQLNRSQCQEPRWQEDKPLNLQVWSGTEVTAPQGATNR
T1 sequence (Q9Y5N1 whole entry): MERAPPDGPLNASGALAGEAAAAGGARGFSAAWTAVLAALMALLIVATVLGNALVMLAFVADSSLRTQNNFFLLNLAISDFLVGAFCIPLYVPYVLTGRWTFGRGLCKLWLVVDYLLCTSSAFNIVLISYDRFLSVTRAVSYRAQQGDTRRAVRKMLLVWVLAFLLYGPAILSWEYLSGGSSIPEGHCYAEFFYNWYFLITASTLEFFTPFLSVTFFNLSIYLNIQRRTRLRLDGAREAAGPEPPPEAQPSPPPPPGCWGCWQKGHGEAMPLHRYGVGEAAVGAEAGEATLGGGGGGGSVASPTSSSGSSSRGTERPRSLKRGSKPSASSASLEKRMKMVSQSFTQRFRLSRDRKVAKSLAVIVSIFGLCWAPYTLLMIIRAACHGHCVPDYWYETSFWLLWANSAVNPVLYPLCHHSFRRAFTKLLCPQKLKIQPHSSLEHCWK
Sequence of Histamine H3 receptor (Rattus norvegicus, UniProt Q9QYN8) (Q9QYN8 whole entry): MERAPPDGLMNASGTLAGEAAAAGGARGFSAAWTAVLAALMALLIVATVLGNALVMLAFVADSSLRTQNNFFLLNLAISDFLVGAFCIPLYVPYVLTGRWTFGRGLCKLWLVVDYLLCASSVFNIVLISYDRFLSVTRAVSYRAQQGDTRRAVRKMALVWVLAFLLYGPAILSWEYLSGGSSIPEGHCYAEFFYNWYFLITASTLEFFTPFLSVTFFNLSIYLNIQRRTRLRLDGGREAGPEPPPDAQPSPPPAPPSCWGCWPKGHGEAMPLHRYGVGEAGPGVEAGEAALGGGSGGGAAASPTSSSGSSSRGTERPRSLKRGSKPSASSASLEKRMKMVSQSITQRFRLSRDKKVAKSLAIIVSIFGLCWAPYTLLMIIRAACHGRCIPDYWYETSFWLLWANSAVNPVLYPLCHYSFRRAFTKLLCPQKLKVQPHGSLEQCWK
Sequence of Neuronal acetylcholine receptor subunit alpha-7 (Homo sapiens) (P36544 whole entry): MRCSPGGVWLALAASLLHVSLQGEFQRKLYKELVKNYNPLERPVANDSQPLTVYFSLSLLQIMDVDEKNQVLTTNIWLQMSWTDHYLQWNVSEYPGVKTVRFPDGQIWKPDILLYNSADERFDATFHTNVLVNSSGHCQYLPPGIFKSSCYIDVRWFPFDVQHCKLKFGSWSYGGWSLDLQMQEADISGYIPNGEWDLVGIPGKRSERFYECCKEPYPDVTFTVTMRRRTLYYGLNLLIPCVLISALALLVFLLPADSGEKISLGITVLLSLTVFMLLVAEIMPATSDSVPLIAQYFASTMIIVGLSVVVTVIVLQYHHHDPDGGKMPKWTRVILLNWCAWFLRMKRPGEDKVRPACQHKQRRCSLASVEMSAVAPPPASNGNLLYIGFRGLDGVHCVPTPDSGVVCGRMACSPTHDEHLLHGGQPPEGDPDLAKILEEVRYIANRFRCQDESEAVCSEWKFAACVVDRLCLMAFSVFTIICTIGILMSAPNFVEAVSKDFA

In general, Ki refers to a measure of affinity in units of concentration, obtained from inhibition or displacement. Read a low Ki as tighter binding. One may read the pKb as the Kb on a negative log10 scale, so that one unit is a factor of ten. `CCCC[C@@H](c1ccc(-c2ccc(CN3CCCCC3)cc2)cc1)N1CCC[C@@H]1C`: the results for the Ki in experiment [1], in experiment [2] and in experiment [4] were at least 31600 nM, 1.41 nM and 1.26 nM, respectively. Besides, the result in experiment [3] and in experiment [6] was inactive. Also, the pKb in experiment [5] is 8.37.

On to `C[C@@H]1CCCN1Cc1ccc(-c2ccc(CN3CCCCC3)cc2)cc1`, for which the Ki in experiment [1] was at least 31600 nM; in experiment [2], 3.55 nM; in experiment [4], 1.48 nM. Moreover, the result in experiment [3] and in experiment [6] was inactive. The pKb in experiment [5] stood at 9.16.

As to `C[C@H]1CCCN1Cc1ccc(-c2ccc(CN3CCCCC3)cc2)cc1`, the Ki was at least 31600 nM in experiment [1], 0.372 nM in experiment [2] and 0.661 nM in experiment [4]. For the same compound, the result in experiment [3] and in experiment [6] was inactive. For the same compound, the pKb in experiment [5] stood at 9.46.

Take `C[C@H]1CCCN1[C@H](CCCOc1ccccc1)c1ccc(-c2ccc(CN3CCCCC3)cc2)cc1`: the figures for the Ki in experiment [1], in experiment [2] and in experiment [4] were at least 31600 nM, 6.61 nM and 0.513 nM, respectively. Moreover, the result in experiment [3] and in experiment [6] was inactive. For the same compound, the pKb in experiment [5] turned out to be 8.48. The inhibition entry in experiment [7] was “inactive”.

As for `CCCCCc1ccc(-c2ccc(CN3CCCCC3)cc2)cc1`, the values for the Ki in experiment [1], in experiment [2] and in experiment [4] were at least 31600 nM, 60300 nM and 12900 nM, respectively. Moreover, the result in experiment [3] was inactive.

On to `C[C@@H]1CCCN1Cc1ccc(-c2ccc(C(Cc3ccccc3)N3CCCCC3)cc2)cc1` (mixture of isomers), for which the inhibition constant Ki in experiment [1] was at least 31600 nM; in experiment [2], 29.5 nM; in experiment [4], 5.62 nM. Besides, the result in experiment [3] and in experiment [6] was inactive. Also, the pKb in experiment [5] worked out at 8.87.

In the case of `CCCCC(c1ccc(-c2ccc(CN3CCCCC3)cc2)cc1)N1CCCCC1` (racemic), the values for the Ki in experiment [1], in experiment [2] and in experiment [4] were at least 31600 nM, 4.27 nM and 1.29 nM, respectively. Also, the outcome in experiment [3] and in experiment [6] was inactive. The pKb in experiment [5] is 8.81.

In the case of `CCCCC(c1ccc(-c2ccc(C)cc2)cc1)N1CCCCC1` (racemic), the Ki is at least 31600 nM in experiment [1], 43700 nM in experiment [2] and 13500 nM in experiment [4]. Moreover, the outcome in experiment [3] was inactive.

In the case of `CCCC[C@@H](c1ccc(-c2ccc(CN3CCCCC3)cc2)cc1)N1CCCC[C@@H]1C`, the results for the Ki in experiment [1], in experiment [2] and in experiment [4] were at least 31600 nM, 26.3 nM and 2.45 nM, respectively. Moreover, the result in experiment [3] and in experiment [6] was inactive. The pKb in experiment [5] turned out to be 8.94.

`c1ccc(CC(c2ccc(-c3ccc(CN4CCCCC4)cc3)cc2)N2CCCCC2)cc1` (racemic): the Ki is at least 31600 nM in experiment [1], 112 nM in experiment [2] and 19.1 nM in experiment [4]. In addition, the outcome in experiment [3] and in experiment [6] was inactive. In experiment [5], the pKb was found to be 8.3.

As for `c1cc(-c2ccc(CN3CCCCC3)cc2)ccc1CN1CCCCC1`, in experiment [5], the pKb came to 8.77.

As to `COCCC[C@@H](c1ccc(-c2ccc(CN3CCCCC3)cc2)cc1)N1CCC[C@@H]1C`, the figures for the Ki in experiment [1], in experiment [2] and in experiment [4] were at least 31600 nM, 1.78 nM and 0.871 nM, respectively. The result in experiment [3] and in experiment [6] was inactive. Besides, the pKb in experiment [5] came to 10.

`COc1ccc(OCCC[C@@H](c2ccc(-c3ccc(CN4CCCCC4)cc3)cc2)N2CCC[C@@H]2C)cc1`: the Ki in experiment [1] was at least 31600 nM; in experiment [2] it was 2.09 nM; in experiment [4] it was 2.04 nM. Moreover, the result in experiment [3] and in experiment [6] was inactive. For the same compound, the negative logarithm of the Kb (pKb) in experiment [5] is 8.71.

Regarding `COc1ccc(OCCC[C@H](c2ccc(-c3ccc(CN4CCCCC4)cc3)cc2)N2CCC[C@@H]2C)cc1`, the Ki in experiment [1] was at least 31600 nM; in experiment [2], 6.61 nM; in experiment [4] it was 1.26 nM. Further, the outcome in experiment [3] and in experiment [6] was inactive. The pKb in experiment [5] amounted to 8.71.

On to `CCCC[C@H](c1ccc(-c2ccc(CN3CCCCC3)cc2)cc1)N1CCCC[C@@H]1C`, for which the Ki is at least 31600 nM in experiment [1], 26.3 nM in experiment [2] and 3.02 nM in experiment [4]. The outcome in experiment [3] and in experiment [6] was inactive. Moreover, the pKb in experiment [5] stood at 8.91.

Turning to `CCCC[C@H](c1ccc(-c2ccc(CN3CCCCC3)cc2)cc1)N1CCC[C@H]1C`, the results for the Ki in experiment [1], in experiment [2] and in experiment [4] were at least 31600 nM, 12.6 nM and 2.45 nM, respectively. The values for the pKb in experiment [8] and in experiment [5] were 5.13 and 8.8, respectively. Further, the result in experiment [6] was inactive.

Take `CCCC[C@H](c1ccc(-c2ccc(CN3CCCCC3)cc2)cc1)N1CCC[C@@H]1C`: the Ki was at least 31600 nM in experiment [1], 8.71 nM in experiment [2] and 1.55 nM in experiment [4]. In addition, the result in experiment [3] and in experiment [6] was inactive. The pKb in experiment [5] turned out to be 8.81.

Take `CN(C)C(Cc1ccccc1)c1ccc(-c2ccc(CN3CCCCC3)cc2)cc1` (racemic): the Ki in experiment [1] was at least 31600 nM; in experiment [2], 30.2 nM; in experiment [4], 16.6 nM. For the same compound, the result in experiment [3] and in experiment [6] was inactive. Besides, the pKb in experiment [5] worked out at 7.56.

Take `C[C@H]1CCCN1[C@@H](CCCOc1ccccc1)c1ccc(-c2ccc(CN3CCCCC3)cc2)cc1`: the results for the Ki in experiment [1], in experiment [2] and in experiment [4] were at least 31600 nM, 4.68 nM and 2.57 nM, respectively. The result in experiment [3] and in experiment [6] was inactive. The pKb in experiment [5] was determined as 9.15.

As for `COCCC[C@H](c1ccc(-c2ccc(CN3CCCCC3)cc2)cc1)N1CCC[C@@H]1C`, the Ki in experiment [1] is at least 31600 nM; in experiment [2], 1.48 nM; in experiment [4] it was 2 nM. Also, the result in experiment [3] and in experiment [6] was inactive. Also, in experiment [5], the pKb worked out at 9.64.

On to `CCCC[C@@H](c1ccc(-c2ccc(CN3CCCCC3)cc2)cc1)N1CCC[C@H]1C`, for which the Ki in experiment [1] was at least 31600 nM; in experiment [2], 16.2 nM; in experiment [4] it was 2.34 nM. Also, the result in experiment [3] and in experiment [6] was inactive. Besides, in experiment [5], the pKb is 8.58.
